A selection: hits, their analogues and other compounds. The true share with any hit is near 1.1%.
CAL PDZ FP-1 – blocks peptide binding to the human CAL PDZ domain; 300,000 compounds, 0.92% hits; AID 602252; Q9HD26; inhibition, % at 24.9 µM; purified CAL PDZ, TMR-peptide fluorescence polarization, 1 h;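 active = mean inhibition of at least 30% with at least half of replicates also reaching 30%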;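 note: 0% = DMSO neutral control and 100% = excess unlabeled competitor peptide PRC23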
CAL PDZ FP-2 – blocks peptide binding to human CAL PDZ domain | Q9HD26 | purified CAL PDZ, TMR-peptide fluorescence polarization, 1 h | inhibition, % at 20 µM | 330,000 compounds, 0.02% hits;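 active = highest replicate inhibition of at least 40%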;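 note: plate controls were DMSO neutral control wells for no effect and unlabeled competitor peptide control wells for full effect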
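material = purified tagged CAL PDZ domain construct (CerCALP) | buffer or medium = sodium phosphate/NaCl buffer pH 7.4 with TCEP, IgG, Thesit | reagent = TMR-labelled reporter peptide T*-PRC34 bound in PDZ groove | incubation = 1 h room-temperature incubation prior to read | measured by = fluorescence polarization (mP) | evaluation = percent inhibition from loss of millipolarization | control set = unlabelled peptide and DMSO controls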
LANA DNA inh – KSHV C-LANA DNA binding inhibition; MBP-C-LANA/FAM-LBS DNA binding, fluorescence polarization; inhibition, % at 9 µM; 340,000 compounds, 0.078% hits;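 active = highest replicate inhibition at or above 60% at 9 µM, even if other replicates fall short; inactive = all replicates below 60% inhibition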;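 note: 0% = neutral control wells and 100% = 4 µM acridine orange control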
miR-122 sensor – blocks miR-122 activity in Huh7 sensor cells; Huh7 miR-122 Renilla luciferase sensor, 48 h; neutral wells = 0, positive control = 100; activation (reporter increase), % at 12.5 µM; 340,000 compounds, 0.3% hits; AID 602342;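 active = mean replicate activation score at least 90 and every replicate individually at or above 90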;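 note: higher luciferase means less miR-122 activity so hits act as miR-122 inhibitors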
Keap1-Nrf2 PPI – disrupts human Keap1 binding to Nrf2 peptide; Q14145; Keap1 Kelch-Nrf2 peptide fluorescence polarization, 1536-well; inhibition, % at 9.4 µM; 340,000 compounds, 0.15% hits; AID 504523; in the data active = inhibition above about 12%;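 note: human Keap1 Kelch domain with fluorescein labeled Nrf2 9mer peptide probe; 0% = neutral control wells and 100% = peptide positive control; higher means more block of Keap1 binding to Nrf2 peptide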
Target sequence (Q14145 whole entry, looked up, the tested form may be a part): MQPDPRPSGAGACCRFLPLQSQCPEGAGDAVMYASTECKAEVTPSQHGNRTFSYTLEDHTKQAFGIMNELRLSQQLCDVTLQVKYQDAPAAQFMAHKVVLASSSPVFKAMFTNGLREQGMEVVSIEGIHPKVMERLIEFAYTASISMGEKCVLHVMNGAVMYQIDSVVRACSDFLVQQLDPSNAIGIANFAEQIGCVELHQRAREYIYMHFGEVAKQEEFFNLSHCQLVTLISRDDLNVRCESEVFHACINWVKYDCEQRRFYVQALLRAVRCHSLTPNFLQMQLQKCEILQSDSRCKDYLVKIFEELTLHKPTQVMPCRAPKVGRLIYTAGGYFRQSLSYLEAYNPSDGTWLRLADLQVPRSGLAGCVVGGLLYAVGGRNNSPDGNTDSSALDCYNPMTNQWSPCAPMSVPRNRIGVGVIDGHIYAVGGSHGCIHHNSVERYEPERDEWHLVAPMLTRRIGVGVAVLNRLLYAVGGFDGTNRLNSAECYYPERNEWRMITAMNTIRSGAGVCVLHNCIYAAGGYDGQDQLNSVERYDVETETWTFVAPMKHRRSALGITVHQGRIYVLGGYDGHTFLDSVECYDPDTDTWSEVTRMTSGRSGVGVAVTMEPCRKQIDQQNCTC
Numbers without * were called inactive; / = no result shown; [ ] = remark or other dose.

SMILES	CAL PDZ FP-1	CAL PDZ FP-2	LANA DNA inh	miR-122 sensor	Keap1-Nrf2 PPI
O=C(CCc1c[nH]c2ccccc12)Nc1ccc(S(=O)(=O)Nc2ncccn2)cc1	33*	0	1	5	-1
CCc1nc(-c2cc3ccc(C)cc3[nH]c2=O)no1	-2	-2	1	-1	-1
CCOCCCNC(=O)CN1C(=O)/C(=C/c2ccccc2C)Sc2ccccc21	31*	-1	1	4	-6
Cc1noc(C)c1S(=O)(=O)N(C)C[C@H]1Oc2c(cccc2N(C)C)C(=O)N([C@@H](C)CO)C[C@@H]1C	/	/	/	2[16.7 µM]	/
CO[C@H]1CN(C)C(=O)c2ccc(NC(=O)Nc3ccc(Cl)cc3)cc2OC[C@H](C)NC[C@@H]1C	/	/	/	5[16.7 µM]	/
COc1ccc2[nH]c(=O)c(CN(C(=O)c3cccnc3)c3cc(C)ccc3C)cc2c1	-3	-3	0	/	-4
COc1ccc(S(=O)(=O)NCCc2ccncc2)cc1	63*	-1	1	78	4
CC(C)C(C)(C#N)NC(=O)CSc1nnc(-c2ccncc2)n1Cc1ccccc1 (configuration not stated)	35*	-1	1	3	-4
C[C@H]1CN([C@@H](C)CO)C(=O)c2cc(C#CC(C)(C)O)cnc2O[C@@H]1CN(C)C(=O)C1CCCCC1	/	/	/	-3[16.7 µM]	/
CC(=O)NC[C@H]1[C@H](c2ccc(C3=CCCC3)cc2)[C@@H](CO)N1Cc1cccnc1	/	/	/	25[16.7 µM]	/
Cc1cc(C)c2c(CN3CCC(C)CC3)cc(=O)oc2c1	80*	-1	1	11	-4
COc1ccc(C(=O)Nc2cccc3ccccc23)cc1	/	-3	0	/	0
CCCNC(=O)Nc1ccc2c(c1)C(=O)N(C)[C@H]1CC[C@H](CC(=O)Nc3cccc(C)c3)O[C@@H]1CO2	/	/	/	50[16.7 µM]	/
COc1ccc(NC(=O)N(C)C[C@H]2OCCCC[C@@H](C)Oc3ccc(N(C)C)cc3C(=O)N([C@@H](C)CO)C[C@H]2C)cc1	/	/	/	-3[16.7 µM]	/
Cc1cc(C)cc(NS(=O)(=O)c2ccc3oc(=O)ccc3c2)c1	1	0	-1	105*	3
O=S(=O)(Nc1cccc2ncccc12)c1cccs1	-1	-1	1	234*	-4
Cc1ccc(OCC(=O)N(Cc2ccccc2)c2ccccn2)cc1	-2	-2	0	10	0
C[C@@H]1CN([C@@H](C)CO)C(=O)c2cc(NC(=O)c3ccncc3)ccc2O[C@@H](C)CCCCO[C@@H]1CN(C)S(=O)(=O)c1ccc(F)cc1	/	/	/	16[16.7 µM]	/
CCCCc1ncc(CN2CCC(n3nccc3NC(=O)c3ccccc3OC)CC2)[nH]1	111*	0	-1	-2	-4
Cc1noc(C)c1COC(=O)CCc1nc2ccccc2c(=O)[nH]1	45*	/	2	16	-1
Cc1ccc(S(=O)(=O)Nc2ccc3c(c2)C(=O)N([C@H](C)CO)C[C@H](C)[C@@H](CN(C)C(=O)Nc2ccccc2)O3)cc1	/	/	/	-6[16.7 µM]	/
CN(C)c1cccc(C(=O)NC2CCCc3ccccc32)c1 (configuration not stated)	59*	-1	-1	3	2
Cc1cc(C)cc(NC(=O)C2CCN(c3nccs3)CC2)c1	2	-1	1	128*	-9
Cc1cc(=O)c(C(=O)O)nn1-c1cccc(C(F)(F)F)c1	73*	0	2	/	1
C[C@@H]1CN([C@H](C)CO)C(=O)CCCn2nncc2CO[C@@H]1CN(C)Cc1cccc(C(=O)O)c1	/	/	/	44[16.7 µM]	/
SMILES	CAL PDZ FP-1	CAL PDZ FP-2	LANA DNA inh	miR-122 sensor	Keap1-Nrf2 PPI
C[C@@H]1CN([C@H](C)CO)C(=O)c2cc(NC(=O)CCCN(C)C)ccc2O[C@@H](C)CCCCO[C@H]1CN(C)Cc1ccncc1	/	/	/	6[16.7 µM]	/
Cc1cc(C)c2c(CN3CCCCC3)cc(=O)oc2c1	2	-1	-1	/	-1
Cc1cnc(NC(=O)NCC2CCCC(CNC(=O)Nc3ncc(C)s3)C2)s1 (configuration not stated)	67*	-1	2	-1	-2
Cc1noc(C)c1NC(=O)Nc1ccc2c(c1)C(=O)N([C@@H](C)CO)C[C@@H](C)[C@@H](CN(C)C(=O)CCCN(C)C)OCCCC[C@@H](C)O2	/	/	/	11[16.7 µM]	/
COc1ccc(NC(=O)Nc2ccc3c(c2)C(=O)N([C@@H](C)CO)C[C@H](C)[C@H](CN(C)C(=O)NC2CCCCC2)OCCCC[C@H](C)O3)cc1	/	/	/	-10[16.7 µM]	/
CC(=O)c1ccc(NS(=O)(=O)c2c(C)cc(C)cc2C)cc1	-3	-1	-3	152*	-4
C[C@@H]1CN([C@@H](C)CO)S(=O)(=O)c2ccc(C#C[C@@H](C)O)cc2O[C@H]1CN(C)Cc1ccccc1	/	/	/	1[16.7 µM]	/
Cc1ccccc1N1CCN(C(=O)C2CCC(=O)N(C3CCCC3)C2)CC1 (configuration not stated)	79*	0	2	-8	-4
Nc1nonc1-n1nnc(C(=O)N/N=C/c2ccccn2)c1CNc1ccccc1	131*	0	-3	-4	2
C=CCOC(=O)c1cc(-c2ccc(/C=C3\C(=O)NC(=O)C(C#N)=C3C)o2)ccc1Cl	-5	0	81*	1	3
O=C(CC1CC1)Nc1ccc2c(c1)[C@@H]1C[C@@H](CC(=O)N3CCOCC3)O[C@@H](CO)[C@@H]1O2	/	/	/	0[16.7 µM]	/
C[C@@H]1CN([C@H](C)CO)C(=O)c2cc(NS(C)(=O)=O)ccc2O[C@@H]1CN(C)S(=O)(=O)c1cccs1	/	/	/	11[16.7 µM]	/
Cc1cc(C)nc(N/C(=N\S(=O)(=O)Cc2ccccc2)Nc2ccccc2Br)n1	-6	-4	0	180*	-9
COc1ccc(Cc2nc3ccc(C(=O)N(C)C(C)c4ccon4)cc3o2)cc1 (configuration not stated)	34*	1	1	-4	4
COc1ccc(S(=O)(=O)N(C)C[C@@H]2OCCCC[C@H](C)Oc3ccc(NS(=O)(=O)c4c(C)noc4C)cc3C(=O)N([C@H](C)CO)C[C@H]2C)cc1	/	/	/	-14[16.7 µM]	/
CC1(C)CC(NC(=O)C2CCN(S(=O)(=O)c3ccc(Cl)c(C(F)(F)F)c3)CC2)CC(C)(C)N1	58*	0	-2	-8	-1
Cc1ccc(S(=O)(=O)Nc2ccccc2C(=O)N2CCCC2)cc1	/	-1	0	6	-3
CCn1nc(C)c(CNC(=O)c2ccc(OC3CCN(Cc4ccccn4)CC3)cc2)c1C	50*	-1	0	-4	1
CCOc1ccc(S(=O)(=O)Nc2ccc(Cl)cn2)c(C)c1C	-4	0	-2	65	-1
COc1ccccc1NC(=O)CN1CCCCCC1	47*	-1	-1	1	-2
Cc1nn(Cc2ccc(Cl)c(Cl)c2)c(C)c1NC(=O)c1sc2ccccc2c1Cl	35*	/	1	-32	-2
C=CCNc1cc(F)ccc1S(=O)(=O)NCC=C	-8	-1	-1	96*	-3
CC(C)NC(=O)Nc1ccc2c(c1)C(=O)N([C@@H](C)CO)C[C@@H](C)[C@H](CN(C)C(=O)CCC(F)(F)F)OCCCC[C@H](C)O2	/	/	/	3[16.7 µM]	/
